Measurements pooled from the literature.
CHRM4: Muscarinic acetylcholine receptor M4 (CHRM4, Homo sapiens, UniProt P08173)
HRH1: Histamine H1 receptor (HRH1, Homo sapiens, UniProt P35367)

SMILES | target | test | conditions | endpoint | result
CC[C@H](C)[C@H](NC(=O)[C@H](CS)NC(=O)[C@H](CCC(N)=O)NC(=O)[C@H](CC(C)C)NC(=O)[C@H](CCCCN)NC(=O)[C@H](CCCNC(=N)N)NC(=O)[C@H](C)NC(=O)[C@@H](NC(=O)[C@H](CCC(N)=O)NC(=O)[C@@H](NC(=O)[C@H](CCC(=O)O)NC(=O)[C@H](C)NC(=O)[C@H](CCC(N)=O)NC(=O)[C@H](Cc1c[nH]cn1)NC(=S)Nc1ccc2c(c1)C(=O)OC21c2ccc(O)cc2Oc2cc(O)ccc21)C(C)C)[C@@H](C)CC)C(=O)N[C@@H](C)C(=O)N[C@@H](CC(=O)O)C(=O)N[C@@H](CCC(N)=O)C(=O)N[C@@H](Cc1ccccc1)C(=O)N[C@@H](Cc1c[nH]cn1)C(=O)N[C@@H](CCCNC(=N)N)C(=O)N[C@@H](CC(C)C)C(=O)N[C@@H](Cc1c[nH]cn1)C(=O)N[C@H](C(=O)N[C@@H](CCC(N)=O)C(=O)N[C@@H](CCC(N)=O)C(=O)O)C(C)C | Induced myeloid leukemia cell differentiation protein Mcl-1 (MCL1, Homo sapiens, UniProt Q07820, R263A) | cell-free assay, FP | – | Kd | 49 µM
c1cc(N2CCNCC2)c2cc[nH]c2c1 | CHRM4 | ligand displacement, radioligand | cell membranes | Ki | > 63.1 µM
CCCCC/C=C\C/C=C\C/C=C\C/C=C\CCCC(=O)OCCN | Cytochrome P450 2J2 (CYP2J2, Homo sapiens, UniProt P51589) | binding, absorbance | – | Kd | 14 µM
CC(C)(COP(=O)(O)OP(=O)(O)OC[C@H]1O[C@@H](n2cnc3c(N)ncnc32)[C@H](O)[C@@H]1OP(=O)(O)O)[C@@H](O)C(=O)NCCC(=O)NCCSC(=O)c1ccccc1N | pqsD (Pseudomonas aeruginosa, UniProt P20582, C113A) | binding, ITC | – | Kd | ~57 µM
Fc1ccc([C@@H]2CCNC[C@H]2COc2ccc3c(c2)OCO3)cc1 | Beta-1 adrenergic receptor (ADRB1, Homo sapiens, UniProt P08588) | ligand displacement, radioligand | – | Ki | 10 µM
CNc1nc2cc(OCCCCN3CCN(c4cccc(Cl)c4Cl)CC3)ccc2s1 | HRH1 | ligand displacement, radioligand | – | Ki | 0.056 µM
OC(c1ccc(F)cc1)C(F)(F)CCN1CCC(O)(c2ccc(Cl)cc2)CC1 (racemic) | HRH1 | cell-free assay, radioligand | – | Ki | 0.408 µM
CC[C@H](C)[C@H](NC(=O)[C@H](CCCNC(=N)N)NC(=O)[C@H](CC(C)C)NC(=O)[C@@H](N)Cc1ccccc1)C(=O)N[C@@H](CCCNC(=N)N)C(=O)N1CCC[C@H]1C(=O)N[C@@H](CCCCN)C(=O)O | HRH1 | cell-free assay, radioligand | – | Ki | > 10 µM
Nc1cccc2cc3ccccc3cc12 | Ferritin light chain (FTL, Equus caballus, UniProt P02791) | binding, fluorescence | – | Kd | 9 µM
CSCC[C@H](NC(=O)[C@@H](NC(=O)[C@@H](N)Cc1ccc(O)cc1)C(C)C)C(=O)NCC(=O)N[C@@H](Cc1c[nH]cn1)C(=O)O | Melanocortin receptor 5 (Mus musculus, UniProt P41149) | reporter gene, agonist | – | EC50 | 26.8 µM
N[C@@H](CCP(=O)(O)O)C(=O)O | Metabotropic glutamate receptor 4 (GRM4, Homo sapiens, UniProt Q14833) | calcium signal, agonist | – | EC50 | 0.151 µM
CC(C)C[C@H](NC(=O)[C@H](CCCCN)NC(=O)[C@@H]1CCCN1C(=O)[C@@H](N)CCCNC(=N)N)C(=O)N[C@@H](CCCCN)C(=O)O | HRH1 | cell-free assay, radioligand | – | Ki | > 10 µM
O=C(Nc1cccc(-c2ccn3c(CC4CC4)nnc3c2C(F)(F)F)c1)c1ccc(S(=O)(=O)F)cc1 | Metabotropic glutamate receptor 1 (GRM1, Homo sapiens, UniProt Q13255) | calcium signal, agonist | – | EC50 | > 50.1 µM
NC(N)=NCCC[C@H](NC(=O)OCc1ccccc1)C(=O)O | Serine protease 1 (PRSS1, Bos taurus, UniProt P00760) | enzyme activity, inhibitor, absorbance | pH 7.2 | Ki | 1230 µM
Cc1cc(N2CCNCC2)nc2ccccc12 | CHRM4 | ligand displacement, radioligand | cell membranes | Ki | > 63.1 µM
